Assay outcomes: PubChem BioAssay, SRMLSC
Lung fibro prol: antiproliferative effect on LL 47 fibroblasts – human, LL 47 cells, CellTiter-Glo luminescence, primary screen; actives 1.1% (n = 85,000); AID 719, 2007; viability, % at 10 µM; LL 47 human lung fibroblast viability, ATP luminescence; stronger effect = lower value;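 active means viability at or below 50% in the single dose screen; inactive means viability above 50%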;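 further: compound exposure lasted 72 h before the ATP readout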
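Test system: LL 47 human lung fibroblasts / Incubation: 72 h compound exposure at 37 °C after overnight plating / Technique: luminescent ATP detection, CellTiter-Glo / Compound dosing: 0.1% DMSO in all compound wells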
HUVEC inhibit: inhibitors of HUVEC proliferation, primary screen, cell-based, 384-well. viability, % at 10 µM (by protocol). CellTiter-Glo luminescence, 72 h; stronger effect = lower value. actives 1.1% (n = 86,000);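 active means viability at or below 30%; inactive means viability above 30%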
bCat KO growth: primary screen for growth suppressors in beta-catenin knockout HCT116 cells (colon tumor, human); HCT116 beta-catenin knockout viability, CellTiter-Glo, 60 h; stronger effect = lower value; viability, % at 10 µM; actives 1.5% (n = 140,000);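 active means viability at or under a set limit, the compound median less 4 SD, cut at about 6% in these data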
H69AR inhibit: proliferation blockers of H69AR lung cancer cells, primary screen, cell-based, human, 86K library. AID 598, 2007. viability, % at 10 µM. actives 6% (n = 85,000). H69AR lung tumor viability, ATP luminescence, 72 h; stronger effect = lower value;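 active means viability at or below 40%; inactive means viability above 40%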;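 further: multidrug resistant small cell line overexpressing MRP-1 efflux transporter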
PTEN del growth: growth suppression of PTEN-null HCT116, primary screen, cell-based, CellTiter-Glo; actives 1.2% (n = 140,000); AID 827, 2007; HCT116 PTEN-null viability, 60 h; stronger effect = lower value; viability, % at 10 µM;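 active means viability at or below a set limit, 4 SD under the median of all tested compounds, cut at about 3.7% in these data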;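 further: PTEN knockout HCT116 line with beta catenin targeted HCT116 as companion control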
Of the large screens only hits and unclear results are named; the others gave an inactive call. The sample as a whole holds a higher share of hits than the screen did.

Cc1nn(-c2ccccc2)c(Cl)c1C(=O)N(C)c1nc(-c2ccc(F)cc2)cs1	none (no result: Lung fibro prol, HUVEC inhibit, H69AR inhibit)
CCOc1cccc(CNc2ccc(O)cc2)c1OCc1ccc(Cl)cc1	bCat KO growth 0.8, PTEN del growth 1.9 (no result: Lung fibro prol, HUVEC inhibit, H69AR inhibit)
Cc1ccccc1N1CN(Cc2ccco2)CNC1=S	none (no result: Lung fibro prol, HUVEC inhibit, H69AR inhibit)
Cc1oc(-c2ccccc2Cl)nc1CSc1nc2c(c(=O)[nH]1)CCC2	none (no result: Lung fibro prol, HUVEC inhibit, H69AR inhibit)
O=S(=O)(c1ccc2nc(SCc3ccc(Cl)cc3)[nH]c2c1)N1CCOCC1	none (no result: Lung fibro prol, HUVEC inhibit, H69AR inhibit)
COC(=O)c1c(NC(=O)c2nc3ccccc3s2)sc2c1CCN(C(C)=O)C2	Lung fibro prol 3.4, HUVEC inhibit 4.2
O=C(CSc1nnc2n1CCCN2C(=S)Nc1ccc(Cl)cc1)c1ccccc1	H69AR inhibit 26.1
Cc1nc(NCc2ccco2)c2c3c(sc2n1)CCC3	HUVEC inhibit 21
CCOC(=O)c1c(NC(C)=O)sc2c1CCC(C=NCCCN(CC)CC)=C2Sc1ccccc1	HUVEC inhibit 3.2, H69AR inhibit 0.7 (no result: bCat KO growth, PTEN del growth)
Cc1cc(C)c2nc(SCC#N)cc(C)c2c1	H69AR inhibit 24.0
CCc1ccc(NC(=O)CCc2nc3cccnc3n2Cc2ccc(OC)cc2)cc1	Lung fibro prol 45, H69AR inhibit 18
O=C(Nc1nc2ccc(S(=O)(=O)N3CCCC3)cc2s1)c1ccco1	none (no result: Lung fibro prol, HUVEC inhibit, H69AR inhibit)
Cc1cc(C)c2nc(NNC(=O)c3ccc(S(=O)(=O)N4CCCC(C)C4)cc3)sc2c1 (centres undefined)	bCat KO growth 4.0 (no result: Lung fibro prol, HUVEC inhibit, H69AR inhibit)
O=C1CCc2cc(S(=O)(=O)N3CCC(C(=O)NC4CCCCCCC4)CC3)ccc2N1	none
COc1ccc(NC(=O)CC2C(=O)N(c3ccc(F)cc3)C(=S)N2NC(=O)c2ccc(Cl)cc2)cc1 (centres undefined)	none (no result: Lung fibro prol, HUVEC inhibit, H69AR inhibit)
COc1ccc(CN2C(=O)CN=C2Nc2cc(C)ccc2C)cc1	H69AR inhibit 40
Cc1ccc2nc(NC(=O)c3ccc(-c4nc5ccccc5s4)s3)sc2c1	bCat KO growth 4.7, PTEN del growth 2.5 (no result: Lung fibro prol, HUVEC inhibit, H69AR inhibit)
Cc1n[nH]c(C)c1N1C(=O)c2cccc3c(Br)ccc(c23)C1=O	bCat KO growth 4.8
CCOC(=O)NC(c1ccc(C(C)C)cc1)C(Cl)(Cl)Cl (centres undefined)	none (no result: Lung fibro prol, HUVEC inhibit, H69AR inhibit)
CCc1nn(C(C)C(=O)NCCN2CCN(c3cccc(C)c3C)CC2)c(=O)c2cc3occc3n12 (centres undefined)	bCat KO growth 2.5 (no result: Lung fibro prol, HUVEC inhibit, H69AR inhibit)
CCOC(=O)c1c(CNCCN(CC)CC)n(C)c2cc(Br)c(OC)cc12	H69AR inhibit 33
C/C(CCc1ccco1)=N/NC(=O)CCC(=O)Nc1ccc(Br)cc1	none (no result: Lung fibro prol, HUVEC inhibit, H69AR inhibit)
CCCCn1c(-c2nonc2N)nc2ccccc21	H69AR inhibit 30
Cc1ccc(NCC(=O)N/N=C\C(Br)=C\c2ccccc2)cc1	bCat KO growth 2.6, PTEN del growth 2.7
COc1ccc(C(=O)Nc2cccc(-c3nnc(-c4ccco4)o3)c2)cc1	H69AR inhibit 24
COc1ccc(Cc2nnc(SCC(=O)N3CCc4ccccc4C3)o2)cc1	none
O=C(c1ccco1)N1CCN(C(=O)c2cc(-c3ccncc3)nc3ccc(Br)cc23)CC1	H69AR inhibit 38.6 (no result: bCat KO growth, PTEN del growth)
Cc1ccc(C)c(OCC(=O)NCC(C)C)c1C	none (no result: Lung fibro prol, HUVEC inhibit, H69AR inhibit)
COc1ccc(C(C[N+](=O)[O-])C2(c3ccc(OC)c(OC)c3)C(=O)c3ccccc3C2=O)cc1 (centres undefined)	bCat KO growth 2.5, PTEN del growth 2.1 (no result: Lung fibro prol, HUVEC inhibit, H69AR inhibit)
COCCSc1ccccc1C(=O)Nc1cc(C)ccn1	none (no result: Lung fibro prol, HUVEC inhibit, H69AR inhibit)
O=C(Nc1ccc2nc(-c3ccccc3)[nH]c2c1)c1ccco1	H69AR inhibit 39
O=S(=O)(c1ccc2nc(-c3ccccc3)[nH]c2c1)N1CCN(c2ccc(Cl)cc2)CC1	bCat KO growth 0.9, PTEN del growth 0.8 (no result: Lung fibro prol, HUVEC inhibit, H69AR inhibit)
Nc1nonc1-c1nc2ccccc2n1Cc1ccccc1	H69AR inhibit 17
CC1(C(=O)NC2CCCCCCC2)CCC(=O)N1Cc1cccs1 (centres undefined)	none
CC(=O)n1cc(Nc2ccccc2C(=O)O)c2ccccc21	none
Cc1ccc(S(=O)(=O)N(C)c2ccccc2C(=O)NC2CCCC2)cc1	none (no result: Lung fibro prol, HUVEC inhibit, H69AR inhibit)
Cc1nc(C)c2c(=O)cc(-c3ccccc3)[nH]c2n1	H69AR inhibit 31
COC(=O)C1CCN(c2nc3ccccc3nc2C(C#N)C(=O)NCCc2ccccc2)CC1 (centres undefined)	none
CCCCNc1ccc(S(=O)(=O)c2cccc([N+](=O)[O-])c2)cc1[N+](=O)[O-]	none (no result: Lung fibro prol, HUVEC inhibit, H69AR inhibit)
CCC1(CC)Cc2ccccc2C(CC(=O)N2CCOCC2)=N1	none (no result: PTEN del growth)
O=C(CCNc1ccc(F)cc1)c1ccco1	H69AR inhibit 1.1
Cc1ccc(Nc2c(N)c(=O)oc3ccccc23)cc1	H69AR inhibit 12.8
Cc1cc(C)n(-c2nc(NCCC(C)C)c3c4c(sc3n2)COC(C)(C)C4)n1	HUVEC inhibit 12.9, bCat KO growth 3.6, H69AR inhibit 1.6
O=C(Nc1ncccn1)c1cc([N+](=O)[O-])cc([N+](=O)[O-])c1	none (no result: Lung fibro prol, HUVEC inhibit, H69AR inhibit)
c1ccc2c(Nc3nc(N4CCOCC4)c4ccccc4n3)cccc2c1	none (no result: Lung fibro prol, HUVEC inhibit, H69AR inhibit)
COc1ccccc1NC(=O)c1c(Nc2ccccc2C)sc(C(=O)Nc2cccc(Cl)c2)c1N	none (no result: Lung fibro prol, HUVEC inhibit, H69AR inhibit)
COCCn1c(=O)[nH]c2cc(C(=O)NCCN3CCN(c4cccc(Cl)c4)CC3)ccc2c1=O	none (no result: Lung fibro prol, HUVEC inhibit, H69AR inhibit)
O=C(NC(=Nc1nc2ccccc2o1)NC(=O)c1ccccc1)c1ccccc1	none (no result: Lung fibro prol, HUVEC inhibit, H69AR inhibit)
Cc1cccc(C=Nc2ccccc2C(N)=O)c1	H69AR inhibit 23
CCc1ccc2c(CN(CC)Cc3nc4ccccc4c(=O)[nH]3)cc(=O)oc2c1	H69AR inhibit 36
CNC(=O)COC(=O)c1cc(NC(=O)c2ccco2)c(OC)c(OC)c1	none (no result: Lung fibro prol, HUVEC inhibit, H69AR inhibit)
Cc1ccc2nc(C3CCN(S(=O)(=O)c4ccc5ccccc5c4)CC3)[nH]c2c1	H69AR inhibit 8.0
COc1cc2oc3ccccc3c2cc1N(CC(=O)N1CCCCC1)S(=O)(=O)c1ccc(C)cc1	none (no result: Lung fibro prol, HUVEC inhibit, H69AR inhibit)
O=C(NCc1ccco1)Nc1ccc(Br)cc1	none
CCN(c1ccccc1)S(=O)(=O)c1ccc(Cl)c(NC(=O)CSc2nncs2)c1	none (no result: Lung fibro prol, HUVEC inhibit, H69AR inhibit)
COC(=O)c1cn(CC(=O)N2C(C)CCCC2C)c2ccccc12 (centres undefined)	none
COc1c(F)c(F)c(C(=O)Nc2ccc(N3CCN(Cc4ccccc4)CC3)cc2)c(F)c1F	HUVEC inhibit 22
Cc1onc(-c2ccccc2)c1C(=O)N/N=C/C(Br)=C/c1ccccc1	bCat KO growth 3.6, PTEN del growth 2.9 (no result: Lung fibro prol, HUVEC inhibit, H69AR inhibit)
O=C(NC1CCCCCC1)C1CCN(S(=O)(=O)c2ccc(F)cc2)CC1	H69AR inhibit 32
CC(C)(C)c1nnc2sc(SCCN3C(=O)c4ccccc4C3=O)nn2c1=O	none
CC1CCN(S(=O)(=O)c2ccc3c(c2)c(=O)c(C(=O)NCc2ccccc2Cl)cn3C)CC1	none (no result: Lung fibro prol, HUVEC inhibit, H69AR inhibit)
